Fewer inactive variants are shown than the library holds.
B1: tRNA (parent)
chain: GUUCCGUUGGCGUAAUGGUAACGCGUCUCCCUCCUAAGGAGAAGACUGCGGGUUCGAGUCCCGUACGGAACG

Variants of: B1
Assay: yeast fitness relative to wild type (ratio to wild type); higher = fitter; tRNA-Arg(CCU), competitive growth, 37 C, YPD
Procedure, shortened: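 The tRNA-Arg(CCU) gene variants were made by chemical synthesis with a 3% per-site mutation rate at 69 sites and inserted at the native genomic locus of Saccharomyces cerevisiae. After pooling, the strains were competed in YPD at 37°C for 24 hours in six parallel replicates. Gene amplicons from the start population and each end population were read by 100-nucleotide paired-end sequencing, and Darwinian fitness relative to wild type was taken from genotype frequency changes. Genotypes needed ≥ 100 starting reads, and estimates < 0.5 were set to 0.5.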

C4U G12A A20G C22U C62U A65C and U2A G25A C31G G39C C49U C60G cannot be ordered by yeast fitness: ≤ 0.5 for the first, ≤ 0.5 for the second.

C5A A21G U32G and U16A C49G A69U cannot be ordered by yeast fitness: ≤ 0.5 for the first, ≤ 0.5 for the second.

Going from C11G G41A to A43G G58A C61G, the yeast fitness falls from 0.586 to ≤ 0.5.

First: A36C A57G
Second: U8C A20U U28A C62U G67U
The yeast fitness of the first is higher: 0.642 for the first, ≤ 0.5 for the second.

C11G U13G C55G C66U and G18C C22U C61U cannot be ordered by yeast fitness: ≤ 0.5 for the first, ≤ 0.5 for the second.

Going from U3C C5U A37G A43C C62U to C24G G63C A65U, the yeast fitness rises from ≤ 0.5 to 0.596.

Going from A15G U19A to U28C A43C G44C C61A, the yeast fitness falls from 1.13 to 0.548.

First: G6A A21G U35C A70C
Second: U8A U26A C29A C62U
The yeast fitness of the first is lower: ≤ 0.5 for the first, 0.537 for the second.

C11G C22U A40G C55G C61G and A14C C34U G39C A70U cannot be ordered by yeast fitness: ≤ 0.5 for the first, ≤ 0.5 for the second.

G6A C24U A65U and U2C C11G U19G cannot be ordered by yeast fitness: ≤ 0.5 for the first, ≤ 0.5 for the second.

First: G56A U64C
Second: C5U C27U U28G C33G A36G
The yeast fitness of the first is higher: 1.01 for the first, ≤ 0.5 for the second.

Compared with U8C A15U G25A C34G U54A A65U, A21U G41A U54C is higher in yeast fitness: 0.541 for the first, 0.723 for the second.

First: U7C C34A
Second: C29U A57G
The yeast fitness of the first is lower: 0.764 for the first, 0.908 for the second.

Compared with U35C G41A A43C A57G, G9C U28C A37C C46G is higher in yeast fitness: 0.501 for the first, 0.768 for the second.

Going from C4A A14G C30G A45G G52A to U8G A21C C46U, the yeast fitness falls from 0.609 to 0.554.

C24U U32G A40U A65C and A37U A43U A57U C66A cannot be ordered by yeast fitness: ≤ 0.5 for the first, ≤ 0.5 for the second.

First: C4U G41C G51C G58C
Second: C60G C62U
The yeast fitness of the first is lower: ≤ 0.5 for the first, 0.743 for the second.

Compared with C4G C24G C33G G63A, C34U C49A G67A is lower in yeast fitness: 0.554 for the first, ≤ 0.5 for the second.

Compared with U35A U54G, C5U A21G is higher in yeast fitness: ≤ 0.5 for the first, 0.981 for the second.

U26A A37G G48A C49G and A14C C22U G41A C61U C66U cannot be ordered by yeast fitness: ≤ 0.5 for the first, ≤ 0.5 for the second.

First: C27A C34U A42U G50C G58A G68C A69G
Second: A20C A40C
The yeast fitness of the first is lower: ≤ 0.5 for the first, 0.788 for the second.

First: U3C C22A A45C C62G A65U
Second: A21U C22U G25A A57C G68U A69C
The yeast fitness of the first is higher: 0.64 for the first, 0.599 for the second.

Compared with U54G C66A, C11U A36U G48C is higher in yeast fitness: 0.549 for the first, 0.632 for the second.

Compared with A14G G23A, A14U C24G U26G G56C is lower in yeast fitness: 0.559 for the first, ≤ 0.5 for the second.

Compared with A42C C55U C62U, G25A G67C is higher in yeast fitness: 0.509 for the first, 0.992 for the second.

Going from U7C U8A C24G U64C to U26A G41A, the yeast fitness rises from ≤ 0.5 to 0.818.

U16G A42U C62A A70C and A36C U59C A65G cannot be ordered by yeast fitness: ≤ 0.5 for the first, ≤ 0.5 for the second.

First: A42G A43G A45U
Second: A15C G18C A40U
The yeast fitness of the first is higher: 0.722 for the first, ≤ 0.5 for the second.

Going from U3A U7C C62G G63C to U19G A43C C49U U53C C55G, the yeast fitness falls from 0.586 to ≤ 0.5.

First: A40G U47C
Second: C4G G18C C46G
The yeast fitness of the first is higher: 0.788 for the first, ≤ 0.5 for the second.

U2G C49U G51C C55A and C11G C24U A42G cannot be ordered by yeast fitness: ≤ 0.5 for the first, ≤ 0.5 for the second.

C5G U7A C27A C29A and A20G U28A A40G cannot be ordered by yeast fitness: ≤ 0.5 for the first, ≤ 0.5 for the second.

U28G C31U C49G and U7G U28G C34U G38A cannot be ordered by yeast fitness: ≤ 0.5 for the first, ≤ 0.5 for the second.

C5G G9C C30G and A14C C22U U64C A70G cannot be ordered by yeast fitness: ≤ 0.5 for the first, ≤ 0.5 for the second.

Compared with G6A C24U C29G C66U, C5U A40C C46A is higher in yeast fitness: ≤ 0.5 for the first, 0.794 for the second.

A43U G50C C60A and C4U C62G G67A cannot be ordered by yeast fitness: ≤ 0.5 for the first, ≤ 0.5 for the second.

First: C30U A57G A65U
Second: G23C C60A
The yeast fitness of the first is lower: 0.667 for the first, 0.72 for the second.

U26G C27U G50C and C24G A36C A37G A70C cannot be ordered by yeast fitness: ≤ 0.5 for the first, ≤ 0.5 for the second.

Compared with G17A G25C, U2C A21G A36G G38C is lower in yeast fitness: 0.705 for the first, ≤ 0.5 for the second.

First: C4G A36G G48A
Second: A15G A45G
The yeast fitness of the first is lower: 0.533 for the first, 0.853 for the second.

Compared with G38C C49G U54G, C4A U16G is higher in yeast fitness: 0.621 for the first, 0.651 for the second.

Work on U32G G63A yielded a yeast fitness of 0.557.
